PKA-R2B activ = PKA-R2B complex activation. AID 504700. 340,000 compounds, 0.079% hits. P22694+P31323. activation, % at 11.4 µM. PKA-R2B holoenzyme dissociation, Cy5-IP20 fluorescence polarization; R2B truncated from residue 108, S112A mutant; 0% DMSO only, 100% 113 µM cGMP;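 active = activation above a cutoff set at the mean over all compounds plus 3 SD, cut at about 18% in these data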;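 also: higher means more holoenzyme dissociation and a rise in polarization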
VIM-2 inhibitor = inhibitors of Pseudomonas aeruginosa VIM-2 metallo-beta-lactamase. 290,000 compounds, 0.89% hits. inhibition, % at 5.6 µM. purified VIM-2, nitrocefin hydrolysis, epi-absorbance fluorescence;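 active = inhibition above the mean of all tested compounds plus 3 SD, cutoff set per screening run, cut at about 7.5% in these data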;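 also: red hydrolysis product quenches plate fluorescence so inhibitors raise well fluorescence; 0% = enzyme with DMSO and 100% = DMSO without enzyme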
bovine MsrA act = bovine methionine sulfoxide reductase A activation. 360,000 compounds, 0.3% hits. purified bovine MsrA, absorbance read-out. activation, % at 10.6 µM. AID 602163; in the data active = activation above about 7.5%;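 also: 0% = vehicle and 100% = reference activator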
MsrA inhibitor = inhibits bovine methionine sulfoxide reductase A | purified bovine MsrA, absorbance read-out | inhibition, % at 15.5 µM | 360,000 compounds, 0.75% hits; in the data active = inhibition above about 4.5%;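 also: 0% = vehicle wells with enzyme and 100% = reference inhibitor wells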
IMP-1 inhibitor = blocks Pseudomonas aeruginosa IMP-1 metallo-beta-lactamase; inhibition, % at 5.6 µM; 290,000 compounds, 0.45% hits; purified IMP-1, nitrocefin hydrolysis, epi-absorbance fluorescence; AID 1556;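 active = inhibition above the mean plus 3 SD of all compounds in the same screening run, cut at about 4.5% in these data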;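 also: 0% = IMP-1 with DMSO and 100% = DMSO wells lacking enzyme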
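System: purified IMP-1 / Input: IMP-1 dispensed at 0.2 nM / Medium: 50 mM HEPES pH 7.1, 50 µM ZnSO4, 0.05% Brij 35 / Timing: 15 min enzyme–compound preincubation, then 25 min nitrocefin reaction, 25 °C / Technique: plate fluorescence quenching by hydrolysis product, ex 480/em 530 nm / Repeats: singlicate testing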
PKA-R1A act = activators of PKA-R1A complex; activation, % at 11.4 µM; PKA-R1A dissociation, Cy5-IP20 fluorescence polarization; scaled: DMSO 0%, 113 µM cGMP 100%; AID 504707; 340,000 compounds, 0.083% hits;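 active = percent activation above the mean of all tested compounds plus 3 SD, cut at about 19% in these data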;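 also: higher means more PKAc released from R1A so a rise in polarization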
R1A FP artifact = FP assay interference, PKA-R1A counter-screen | 280 compounds, 7% hits | shares compounds with PKA-R1A act | AID 504799 | activation, % at 11.4 µM | Cy5-IP20 peptide alone, fluorescence polarization artifact counterscreen;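 active = mean activation over triplicate runs exceeds the adjusted cutoff derived for the parent primary screen, cut at about 19% in these data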;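 also: no PKA protein present so any polarization rise reflects compound interference; 0% = tracer peptide mix alone and 100% = mix with added PKA catalytic subunit; higher means stronger polarization artifact and likely false positive in parent screen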
PKA-R1A confirm = confirmation of PKA-R1A complex activators | shares compounds with PKA-R1A act | 280 compounds, 9% hits | activation, % at 11.4 µM | Cy5-IP20 fluorescence polarization, PKA-R1A holoenzyme dissociation;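 active = mean activation over replicate wells exceeds the adjusted hit threshold taken from the earlier primary screen, cut at about 20% in these data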;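 also: 0% = holoenzyme mix with DMSO only and 100% = cGMP-activated control wells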
Target sequence (P00514 whole entry, looked up): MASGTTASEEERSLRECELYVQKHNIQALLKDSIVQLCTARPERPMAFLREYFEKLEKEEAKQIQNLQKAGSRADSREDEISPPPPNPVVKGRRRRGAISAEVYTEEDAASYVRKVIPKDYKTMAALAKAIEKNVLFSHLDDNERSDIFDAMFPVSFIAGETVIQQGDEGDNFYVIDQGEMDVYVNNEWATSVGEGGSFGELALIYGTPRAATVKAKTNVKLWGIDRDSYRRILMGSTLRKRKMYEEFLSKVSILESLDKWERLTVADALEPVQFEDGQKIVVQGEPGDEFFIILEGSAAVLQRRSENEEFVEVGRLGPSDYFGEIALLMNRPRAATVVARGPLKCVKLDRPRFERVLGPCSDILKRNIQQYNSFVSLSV
An asterisk follows results filed as active; · = no result given. Rows were chosen to be rich in hits. Some 2.1% of all compounds tested hit in one or more screens of this group.

SMILES	PKA-R2B activ	VIM-2 inhibitor	bovine MsrA act	MsrA inhibitor	IMP-1 inhibitor	PKA-R1A act	R1A FP artifact	PKA-R1A confirm
C=C1[C@@H](CCO)N(S(=O)C(C)(C)C)C[C@@H]1C (stereo partly specified)	·	·	·	0.0	·	·	·	·
Cn1c(SCC(=O)Nc2nnc(-c3ccccc3)o2)nnc1C1CC1	2.1	0.6	-6.4	1.3	0.5	19.1*	1.8	0.8
Cc1sc(-c2ccncc2)nc1OC(=O)c1ccc(Cl)cc1	-9.8	-2.1	1.7	0.4	-0.9	-0.5	·	·
Brc1ccccc1CN1CCC(N2CCCCC2)CC1	9.5	-1.7	-3.0	0.6	-1.0	20.6*	4.6	5.9
Cc1ccc(S(=O)(=O)NC2CC(C)(C)NC(C)(C)C2)cc1C	-1.9	1.8	-1.6	0.4	1.6	19.2*	1.4	5.0
CC(C)c1ccc(NC(=O)C2CC(=O)Nc3nc4ccccc4n32)cc1 (stereo unspecified)	8.9	-1.7	-1.5	-1.1	-1.8	4.7	·	·
Cc1cccn2c(=O)c3cc(C(=O)NCCc4ccccc4)sc3nc12	-4.8	3.7	-1.3	1.8	-2.1	6.0	·	·
CCc1ccc(CNC(=O)c2cc3c(C)nc4ccccc4c3o2)cc1	0.6	-4.1	-0.7	0.3	-2.8	-7.2	·	·
CCN(CC(=O)NCc1ccc(F)cc1)C(=O)CN1CCN(c2ccc(OC)cc2)CC1	5.5	-4.9	0.9	-0.6	1.0	-17.6	·	·
COC(=O)c1ccc(CSc2ccc3nnc(-c4ccc(F)cc4)n3n2)o1	-1.9	0.8	-3.4	-1.1	-1.1	2.5	·	·
O=C1C2C3C=CC(C3)C2C(=O)N1CCC(=O)N1CCc2ccccc21 (stereo unspecified)	-6.5	-1.6	-5.0	0.0	-2.6	23.4*	2.2	4.2
Cc1cc(C(=O)CCC(=O)Nc2ccc(C(N)=O)cc2)c(C)s1	1.8	·	-3.8	1.0	·	-1.1	·	·
Cc1[nH]c(-c2ccccn2)nc(=S)c1Cl	-0.6	3.6	-6.5	-0.9	-1.4	4.6	·	·
CC1=CC(=O)C(C(C)C)=C/C1=N\OC(=O)c1cccc2nc(C)oc12	-0.9	-0.5	-6.7	-0.2	-1.9	19.1*	2.4	2.0
Cc1cccc(NS(=O)(=O)c2c(C(=O)N3CCCC3)c(C)n(C)c2C)c1	-3.1	-0.3	-12.1	0.1	-1.0	20.9*	4.1	2.5
CCCN(C(=O)COC(=O)CCC(=O)c1ccccc1)c1c(N)n(Cc2ccccc2)c(=O)[nH]c1=O	13.4	·	-3.1	-0.8	·	-11.8	·	·
CCNC(=O)N(C)[C@H]1C[C@H]2c3[nH]c4c(-c5ccc6c(c5)OCO6)cccc4c3CCN2C(=O)[C@H]1[C@H](C)O	·	·	·	1.3	·	·	·	·
COc1ccc(-c2[nH]n(-c3ccc([N+](=O)[O-])cc3)c(=O)c2C=NCC2CCCO2)cc1 (stereo unspecified)	9.6	-2.3	-2.9	1.6	-2.8	19.8*	3.9	1.7
CSc1ncccc1C(=O)OCC(=O)NC1CC1	7.9	·	-1.7	1.3	·	20.3*	3.7	2.9
COc1cccc(C(=O)Nc2nnc(SCC(=O)Nc3ccc(NC(C)=O)cc3)s2)c1	4.5	-1.6	-1.3	1.0	-2.8	20.1*	1.1	-2.6
Cc1nn2c(NCC(C)C)c3c(nc2c1-c1ccccc1)CCC3	6.2	-2.3	-2.4	·	-0.9	20.2*	2.2	0.3
Cc1cc(=O)oc2cc(OCC(=O)NCCCN3CCOCC3)ccc12	7.8	3.0	-7.1	1.8	-0.4	3.3	·	·
COc1ccccc1CN(C)C(=O)COC(=O)c1c(C)noc1C	-3.1	·	-10.4	0.4	·	4.5	·	·
Cc1coc2c(C)c3oc(=O)c(CCC(=O)NCc4ccccn4)c(C)c3cc12	-10.0	7.6	0.7	1.3	-1.7	19.7*	2.0	1.3
CCCCCCc1c(C)c2ccc(OCC(=O)N3CCC[C@H]3C(=O)O)c(C)c2oc1=O	-1.1	-4.3	-3.0	1.0	-1.8	-8.4	·	·
SMILES	PKA-R2B activ	VIM-2 inhibitor	bovine MsrA act	MsrA inhibitor	IMP-1 inhibitor	PKA-R1A act	R1A FP artifact	PKA-R1A confirm
Cc1cc(Cl)ccc1OCC(=O)NCCCn1ccnc1	0.6	-7.5	5.1	0.3	-2.5	-3.9	·	·
COC(=O)c1ccccc1NC(=O)C(=O)NCc1ccncc1	-1.3	-0.6	-2.5	-1.0	-2.7	21.5*	1.2	3.5
O=C(c1ccc(Cl)cc1)C1CCN(C(=O)c2ccccc2F)CC1	-4.9	·	-1.3	-0.1	·	0.5	·	·
COC(=O)CNC(=O)COc1ccccc1	3.8	-1.0	-12.1	-1.2	0.8	20.4*	-2.7	-1.3
CC12CCCC(CC(=O)O)(C1)NC(=O)C2 (stereo unspecified)	-3.2	·	-13.6	-0.6	·	-12.6	·	·
CSc1nc(C)cc(/C=C\c2ccccc2)c1C#N	1.1	-3.6	-0.2	-1.7	-2.0	20.2*	1.4	0.6
O=C(O)c1ccccc1SCCS(=O)(=O)c1ccc(Cl)cc1Cl	0.1	0.1	-1.9	·	-0.3	-3.8	·	·
COc1ccc(C(=O)N2CCCC(Nc3ccc(C)c(C)c3)C2)c(OC)n1 (stereo unspecified)	12.2	-2.4	-3.5	-1.0	-1.6	23.2*	2.4	-3.5
COc1cc(C(=O)NC(=S)Nc2ccc([N+](=O)[O-])cc2C)cc(OC)c1OC	-13.2	-2.4	-2.9	-0.8	2.2	-2.4	·	·
CCc1c(-c2cccc(OC)c2)ncn1CCc1ccccc1OC	·	·	·	1.1	·	·	·	·
COc1ccc2[nH]c(C(=O)O)c(CCNC(C)=O)c2c1	2.7	0.6	-2.7	1.2	-0.8	1.1	·	·
O=C(Nc1ccccc1)C1=C(c2ccccc2)S(=O)(=O)CCS1(=O)=O	-1.8	-2.6	-7.6	0.0	-2.2	-2.2	·	·
CCOc1ccc(N=Cc2ccc([N+](=O)[O-])cc2)c(O)c1	-8.9	·	6.2	0.1	·	21.5*	1.0	4.9
Cc1ccc(Cl)cc1N1CCN(C(=O)c2ccccc2SCC(=O)N2CCCC2)CC1	0.4	·	-1.1	0.6	·	-0.5	·	·
CN(C)c1ccc(Cc2ccc(N(C)C)cc2)cc1	-3.2	·	-0.1	-1.0	·	20.6*	-2.4	-0.1
O=C(/C=C/c1ccco1)NCC1COc2ccccc2O1 (stereo unspecified)	8.1	-0.3	-5.0	0.5	0.1	18.8*	-5.1	-4.1
CCCS(=O)(=O)NC(=O)C1(C)CCCN(C(=O)c2ccccc2)C1 (stereo unspecified)	·	·	-6.8	0.5	·	·	·	·
CCn1nccc1C(=O)Nc1cc(Cl)ccc1Cl	-1.2	0.5	0.0	-0.4	-0.2	2.4	·	·
O=C(N/N=C\c1ccc(Cl)s1)c1cccs1	-8.8	-4.9	-4.7	3.2	-3.4	20.4*	-3.1	2.5

High-throughput results (PubChem BioAssay)
